Experiments:
Homo sapiens [1] = species on record: Homo sapiens; assay: Anti hepatitis-B virus activity was evaluated in 2.2.15 cells.; type: functional, cell-based; details: HepG2 2.2.15
In short: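 HBV-producing 2.2.15 cells; EC50 reported; compounds examined at concentrations up to 10 μM.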

Homo sapiens [2] = species on record: Homo sapiens; assay: The growth inhibition activity for the compound was evaluated in 2.2.15 cells.; type: functional, cell-based; details: HepG2 2.2.15
In short: (§1)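 Cytotoxicity (growth inhibition, IC50) measured in 2.2.15 cells and in CEM cells, with compounds tested at concentrations up to 200 μM.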

CCRF-CEM = assay: The growth inhibition activity for the compound was evaluated in CEM cells.; type: functional, cell-based; details: Homo sapiens; in short: as §1
Homo sapiens [3] = species on record: Homo sapiens; assay: Selectivity index was determined from the ratio of IC50 to the EC50 values evaluated in 2.2.15 cells.; type: functional, HepG2 2.2.15
In short: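 Selectivity computed as the ratio of the growth-inhibition IC50 to the anti-HBV EC50, both from 2.2.15 cells. Compounds were tested up to 200 μM for toxicity and up to 10 μM for antiviral activity.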

| SMILES | EC50 (Homo sapiens [1]) | IC50 (Homo sapiens [2]) | IC50 (CCRF-CEM) | Selectivity (Homo sapiens [3]) |
| --- | --- | --- | --- | --- |
| O=c1[nH]c(=O)n([C@@H]2O[C@H](CO)[C@@H](O)[C@@H]2F)cc1C(F)(F)F | > 10 µM | > 200 µM |  |  |
| O=c1[nH]c(=O)n([C@@H]2O[C@H](CO)[C@@H](O)[C@H]2F)cc1I | > 10 µM | > 200 µM |  |  |
| CCc1cn([C@H]2O[C@@H](CO)[C@H](O)[C@@H]2F)c(=O)[nH]c1=O | > 10 µM | > 200 µM |  |  |
| O=c1[nH]c(=O)n([C@H]2O[C@@H](CO)[C@H](O)[C@@H]2F)cc1/C=C/Br | > 10 µM | > 200 µM | > 100 µM |  |
| Nc1nc(=O)n([C@H]2O[C@@H](CO)[C@H](O)[C@H]2F)cc1F | > 10 µM | > 200 µM |  |  |
| C#Cc1cn([C@H]2O[C@@H](CO)[C@H](O)[C@H]2F)c(=O)[nH]c1=O | > 10 µM | > 200 µM |  |  |
| Nc1nc(=O)n([C@H]2O[C@@H](CO)[C@H](O)[C@H]2F)cc1Cl | > 10 µM | > 200 µM |  |  |
| O=c1[nH]c(=O)n([C@H]2O[C@@H](CO)[C@H](O)[C@H]2F)cc1F | > 10 µM | > 200 µM |  |  |
| O=c1[nH]c(=O)n([C@H]2O[C@@H](CO)[C@H](O)[C@H]2F)cc1Cl | > 10 µM | > 200 µM |  |  |
| O=c1[nH]c(=O)n([C@H]2O[C@@H](CO)[C@H](O)[C@H]2F)cc1Br | > 10 µM | > 200 µM |  |  |
| Nc1nc(=O)n([C@H]2O[C@@H](CO)[C@H](O)[C@H]2F)cc1Br | > 10 µM | > 200 µM |  |  |
| Nc1ccn([C@@H]2O[C@H](CO)[C@@H](O)[C@@H]2F)c(=O)n1 | 1.4 µM | > 200 µM | > 100 µM | >140 |
| Cc1cn([C@@H]2O[C@H](CO)[C@@H](O)[C@@H]2F)c(=O)[nH]c1=O [5-METHYL-2'-FLUOROARAURACIL] | 0.1 µM | > 200 µM | > 200 µM | >2000 |
| Nc1nc(=O)n([C@@H]2O[C@H](CO)[C@@H](O)[C@@H]2F)cc1I [FIACITABINE] | 5 µM | > 200 µM |  | >40 |
